These results are taken from ChEMBL document CHEMBL4706502, “Synthesis and structure activity relationships of cyanopyridone based anti-tuberculosis agents” (Eur J Med Chem, 2020).

Series [1] deals with Mycobacterium tuberculosis. Kind of series: Antitubercular activity against Mycobacterium tuberculosis H37Rv ATCC 27294 assessed as reduction in microbial growth under GAST/Fe medium after 1 week by two fold serial dilution method. To be noted: H37Rv ATCC 27294, 168 h, time 1 weeks. It counts as functional. In a few lines:
(§1)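 M. tuberculosis H37Rv grown to OD650nm 0.2-0.3 and diluted 1000-fold; about 1× 10^4 bacteria per well. Compounds taken from DMSO stocks and 2-fold serially diluted, in duplicate. Incubated 37 °C for 1 week, read by inverted mirror. MIC = lowest concentration giving complete growth inhibition. Isoniazid positive control, DMSO negative control. Media: GAST/Fe pH 6.6 or 7H9/glucose/casitone/Tyloxapol.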

Series [2] in a line: Cytotoxicity against human MRC5 cells assessed as reduction in cell viability after 24 hrs by NRU assay. Type of series: cell-based.
For series [3], the system named is Mycobacterium tuberculosis. Kind of series: Antitubercular activity against Mycobacterium tuberculosis H37Rv ATCC 27294 assessed as reduction in microbial growth under 7H9/glucose medium after 1 week by two fold serial dilution method. It counts as functional. Particulars: H37Rv ATCC 27294, 168 h, time 1 weeks. A digest of the protocol:
as §1

The subject of series [4] is Mycobacterium tuberculosis. Kind of series: Inhibition of wild-type Mycobacterium tuberculosis thymidylate kinase expressed in Escherichia coli BLi5 competent cells at 0.2 mM using dTMP as substrate by lactate dehydrogenase, pyruvate kinase and nucleoside diphosphate kinase coupled spectrophotometric method. In a few lines: (§2)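 Purified MtbTMPK in a coupled spectrophotometric assay. Substrates fixed at dTMP 0.05 mM and ATP 0.5 mM. Compounds in DMSO, serially diluted; IC50 calculated, or no inhibition recorded at 0.2 mM.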

A short description of series [5]: Selectivity index, ratio of CC50 for human MRC5 cells to ratio of MIC99 for antitubercular activity against Mycobacterium tuberculosis H37Rv ATCC 27294 assessed as reduction in microbial growth under GAST/Fe medium. Particulars: read-out: Selectivity Index. It counts as toxicity.
A short description of series [6]: Selectivity index, ratio of CC50 for human MRC5 cells to ratio of MIC99 for antitubercular activity against Mycobacterium tuberculosis H37Rv ATCC 27294 assessed as reduction in microbial growth under 7H9/glucose medium. Type of series: toxicity. To be noted: read-out: Selectivity Index.
The nature of series [7]: Inhibition of wild-type Mycobacterium tuberculosis thymidylate kinase expressed in Escherichia coli BLi5 competent cells using dTMP as substrate by lactate dehydrogenase, pyruvate kinase and nucleoside diphosphate kinase coupled spectrophotometric method. A digest of the protocol:
as §2

Active and inactive are the calls of the source. The rule behind the calls is not given here.

For the compound `CS(=O)(=O)c1c(-c2ccc(C(F)(F)F)cc2)c[nH]c(=O)c1C#N`, the MIC99 in series [1] and in series [3] was over 50 µM each time. For the same compound, in series [2], the CC50 at 24 h is over 64 µM.

For `CS(=O)(=O)c1c(-c2ccc(Cl)c(Cl)c2)c[nH]c(=O)c1C(N)=O`, in series [1], the MIC99 was 19 µM. Moreover, the half-maximal cytotoxic concentration (CC50) at 24 h in series [2] is over 64 µM.

For the compound `C[S+]([O-])c1c(-c2cccc(OCc3cccc(Cl)c3)c2)c[nH]c(=O)c1C#N` (centres undefined), the MIC99 in series [1] and in series [3] was 9.4 µM each time. Further, the CC50 at 24 h in series [2] was over 64 µM.

For the compound `COc1ccc(Oc2cccc(-c3c[nH]c(=O)c(C#N)c3[S+](C)[O-])c2)cc1` (centres undefined), the figures for the MIC99 in series [1] and in series [3] were 6.25 µM and 25 µM, respectively. Moreover, the cytotoxic concentration (CC50) at 24 h in series [2] was determined as 30 µM.

With `CS(=O)(=O)c1c(-c2cccc(Cl)c2)c[nH]c(=O)c1C#N`, the MIC99 in series [1] and in series [3] was over 50 µM each time. Besides, the CC50 at 24 h in series [2] was over 64 µM.

As to `C[S+]([O-])c1c(-c2cccc(Oc3ccccc3)c2)c[nH]c(=O)c1C#N` (centres undefined), the CC50 at 24 h in series [2] worked out at 32 µM. The MIC99 in series [3] was 37 µM. Also, in series [4], the inhibition result is “inactive”.

Consider `C[S+]([O-])c1c(-c2ccc(Cl)c(Cl)c2)c[nH]c(=O)c1C(N)=O` (centres undefined), for which the MIC99 was at least 50 µM in series [1] and 50 µM in series [3]. In series [2], the CC50 at 24 h is 16 µM.

For `COc1ccc(-c2c[nH]c(=O)c(C#N)c2[S+](C)[O-])cc1` (centres undefined), the MIC99 in series [1] and in series [3] was over 100 µM each time. The CC50 at 24 h in series [2] was over 64 µM.

Regarding `Cc1ccc(Oc2cccc(-c3c[nH]c(=O)c(C#N)c3[S+](C)[O-])c2)cc1` (centres undefined), the MIC99 in series [1] came to 6.25 µM; in series [3] it was 25 µM. Besides, the CC50 at 24 h in series [2] is 30 µM.

In the case of `C[S+]([O-])c1c(-c2ccc(Oc3ccc(Cl)cc3)cc2)c[nH]c(=O)c1C#N` (centres undefined), the MIC99 in series [1] and in series [3] was 9.4 µM throughout. Also, in series [2], the CC50 at 24 h turned out to be 25 µM.

Turning to `C[S+]([O-])c1c(-c2cccc(OCc3ccc(Cl)c(Cl)c3)c2)c[nH]c(=O)c1C#N` (centres undefined), the MIC99 in series [1] and in series [3] was 9.4 µM each time. Moreover, the CC50 at 24 h in series [2] was over 64 µM.

For `C[S+]([O-])c1c(-c2ccc(Cl)c(Cl)c2)c[nH]c(=O)c1C#N` (centres undefined), the MIC99 in series [1] is 12.5 µM; in series [3] it was 19 µM. Also, the half-maximal cytotoxic concentration (CC50) at 24 h in series [2] is over 64 µM.

Turning to `C[S+]([O-])c1c(-c2ccc(-c3ccccc3)cc2)c[nH]c(=O)c1C#N` (centres undefined), the MIC99 in series [1] was 2.3 µM; in series [3] it was 1.2 µM. The CC50 at 24 h in series [2] is over 64 µM. In addition, the figures for the selectivity ratio in series [5] and in series [6] were 27.8 and 50, respectively.

Take `C[S+]([O-])c1c(-c2cccc(Oc3ccc(Cl)cc3)c2)c[nH]c(=O)c1C#N` (centres undefined): the MIC99 in series [1] is 9.5 µM; in series [3], 12.5 µM. Moreover, in series [2], the CC50 at 24 h worked out at 24 µM.

In the case of `NNC(=O)c1ccncc1` [ISONIAZID], the MIC99 in series [1] amounted to 0.2 µM; in series [3] it was 0.15 µM.

For the compound `C[S+]([O-])c1c(-c2ccc(Oc3ccc(Cl)c(Cl)c3)cc2)c[nH]c(=O)c1C#N` (centres undefined), the values for the MIC99 in series [1] and in series [3] were 19 µM and 9.4 µM, respectively. Also, the CC50 at 24 h in series [2] was 28 µM.

For `C[S+]([O-])c1c(-c2ccc(C(F)(F)F)cc2)c[nH]c(=O)c1C#N` (centres undefined), the values for the MIC99 in series [1] and in series [3] were 19 µM and 37 µM, respectively. For the same compound, the half-maximal cytotoxic concentration (CC50) at 24 h in series [2] is over 64 µM.

As for `C[S+]([O-])c1c(-c2ccc(OCc3ccccc3)cc2)c[nH]c(=O)c1C#N` (centres undefined), the MIC99 in series [1] was 4.7 µM; in series [3], 9.4 µM. Also, the 50% cytotoxic concentration (CC50) at 24 h in series [2] came to 25 µM.

For `COc1ccc(Oc2ccc(-c3c[nH]c(=O)c(C#N)c3[S+](C)[O-])cc2)cc1` (centres undefined), the MIC99 in series [1] came to 9.4 µM; in series [3] it was 19 µM. In addition, in series [2], the CC50 at 24 h was determined as 23 µM.

For the compound `C[S+]([O-])c1c(-c2ccccc2Oc2ccccc2)c[nH]c(=O)c1C#N` (centres undefined), the values for the MIC99 in series [1] and in series [3] were 9.4 µM and 50 µM, respectively. For the same compound, the CC50 at 24 h in series [2] is 30 µM. For the same compound, the inhibition result in series [4] is “inactive”.

With `C[S+]([O-])c1c(-c2ccc(Cl)cc2)c[nH]c(=O)c1C#N` (centres undefined), the results for the MIC99 in series [1] and in series [3] were 25 µM and 19 µM, respectively. Further, the CC50 at 24 h in series [2] is over 64 µM.

For the compound `C[S+]([O-])c1c(-c2ccccc2)c[nH]c(=O)c1C#N` (centres undefined), the values for the MIC99 in series [1] and in series [3] were 37 µM and 25 µM, respectively. Besides, the CC50 at 24 h in series [2] is over 64 µM. For the same compound, the inhibition result in series [4] is “inactive”.

With `C[S+]([O-])c1c(-c2cccc(OCc3ccc(Cl)cc3)c2)c[nH]c(=O)c1C#N` (centres undefined), the MIC99 in series [1] and in series [3] was 9.4 µM in each case. In series [2], the half-maximal cytotoxic concentration (CC50) at 24 h was found to be 31 µM.

Consider `C[S+]([O-])c1c(-c2cccc(OCc3ccccc3Cl)c2)c[nH]c(=O)c1C#N` (centres undefined), for which the figures for the MIC99 in series [1] and in series [3] were 4.7 µM and 9.4 µM, respectively. Besides, the CC50 at 24 h in series [2] worked out at 25 µM.

Take `CS(=O)(=O)c1c(-c2ccccc2Cl)c[nH]c(=O)c1C#N`: the MIC99 in series [1] was over 50 µM; in series [3], 37 µM. The CC50 at 24 h in series [2] is over 64 µM.

In turn, `C[S+]([O-])c1cc(-c2cccc(Br)c2)[nH]c(=O)c1C#N` (centres undefined) had a 50% inhibitory concentration (IC50) in series [7] of 28 µM. Further, the MIC99 in series [1] and in series [3] was 19 µM in each case.

For `CSc1c(-c2ccccc2)c[nH]c(=O)c1C#N`, the IC50 in series [7] is 206 µM. The MIC99 was at least 100 µM in series [1] and 100 µM in series [3]. In addition, the 50% cytotoxic concentration (CC50) at 24 h in series [2] was found to be 64 µM.

On to `C[S+]([O-])c1c(-c2ccc(Br)cc2)c[nH]c(=O)c1C#N` (centres undefined), for which the MIC99 in series [1] worked out at 19 µM; in series [3], 12.5 µM. In series [2], the CC50 at 24 h was over 64 µM.

`Cc1ccc(Oc2ccc(-c3c[nH]c(=O)c(C#N)c3[S+](C)[O-])cc2)cc1` (centres undefined): the results for the MIC99 in series [1] and in series [3] were 4.7 µM and 9.4 µM, respectively. Moreover, in series [2], the CC50 at 24 h came out at 28 µM.

In the case of `C[S+]([O-])c1c(-c2cccc(OCc3ccccc3)c2)c[nH]c(=O)c1C#N` (centres undefined), the MIC99 in series [1] worked out at 6.25 µM; in series [3], 19 µM. For the same compound, the cytotoxic concentration (CC50) at 24 h in series [2] was found to be 25 µM.

With `C[S+]([O-])c1c(-c2ccc(Oc3ccccc3)cc2)c[nH]c(=O)c1C#N` (centres undefined), the MIC99 turned out to be 3.13 µM in series [1] and 25 µM in series [3]. For the same compound, in series [2], the CC50 at 24 h is over 64 µM. In series [4], the inhibition entry was “inactive”.

With `C[S+]([O-])c1c(-c2cccc(Cl)c2)c[nH]c(=O)c1C#N` (centres undefined), the MIC99 was found to be 37 µM in series [1] and 19 µM in series [3]. In addition, in series [2], the 50% cytotoxic concentration (CC50) at 24 h was over 64 µM.

On to `C[S+]([O-])c1c(-c2ccccc2Cl)c[nH]c(=O)c1C#N` (centres undefined), for which the MIC99 was determined as 37 µM in series [1] and 12.5 µM in series [3]. For the same compound, the CC50 at 24 h in series [2] is over 64 µM.

`C[S+]([O-])c1c(-c2cccc(Oc3ccc(Cl)c(Cl)c3)c2)c[nH]c(=O)c1C#N` (centres undefined): the MIC99 in series [1] was found to be 19 µM; in series [3], 12.5 µM. Moreover, the half-maximal cytotoxic concentration (CC50) at 24 h in series [2] was determined as 8 µM.

As to `C[S+]([O-])c1c(-c2cccc(OCc3ccccc3[N+](=O)[O-])c2)c[nH]c(=O)c1C#N` (centres undefined), the results for the MIC99 in series [1] and in series [3] were 19 µM and 37 µM, respectively. For the same compound, the half-maximal cytotoxic concentration (CC50) at 24 h in series [2] stood at 64 µM.

In general, MIC99 refers to an inhibitory concentration at the 99% level, which refers to growth in some studies and to a panel of isolates in others. What is called CC50 is the concentration that lowers cell viability or growth by half. A word on the IC50: it is the point on the concentration scale where inhibition reaches its midpoint.
